This is a sample that favours compounds with a hit; in the whole collection about 2% have one here.
TROY NFkB inh – inhibitors of TROY-dependent NF-kB signaling. Q293 LMP1-TROYcd NF-kB luciferase reporter, 4 h. inhibition, % at 10 µM. 0.98% of 360,000 active. AID 1347056;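 active means compounds whose plate-normalised and pattern-corrected inhibition of the luciferase reporter signal at the single screening dose is 50% or more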
NR2E3 ag-1 – activates human photoreceptor nuclear receptor NR2E3 | GST-NR2E3/biotin-RetCOR TR-FRET, 1536-well | Q9Y5X4 | AID 2300 | inhibition of corepressor binding, % at 4.78 µM | 0.12% of 320,000 active;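 active means percent inhibition above the cutoff of mean plus 3 SD of all tested compounds, set per screening campaign, cut at about 20% in these data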;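 further: 0% = DMSO wells and 100% = biotin wells as full block of FRET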
Target sequence (Q9Y5X4 whole entry, looked up): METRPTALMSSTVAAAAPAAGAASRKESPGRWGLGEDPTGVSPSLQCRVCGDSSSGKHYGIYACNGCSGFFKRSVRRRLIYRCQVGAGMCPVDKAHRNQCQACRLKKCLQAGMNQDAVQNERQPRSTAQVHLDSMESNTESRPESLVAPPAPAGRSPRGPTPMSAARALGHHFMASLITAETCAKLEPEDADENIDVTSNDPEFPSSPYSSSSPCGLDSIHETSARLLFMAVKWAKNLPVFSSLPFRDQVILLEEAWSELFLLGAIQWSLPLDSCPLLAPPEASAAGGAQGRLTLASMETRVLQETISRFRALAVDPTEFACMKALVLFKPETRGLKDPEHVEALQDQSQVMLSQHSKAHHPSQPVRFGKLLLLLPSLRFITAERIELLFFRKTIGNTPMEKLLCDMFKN
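Test system: GST-NR2E3 and biotin-RetCOR proteins | Quantity: 1.35 nM GST-tagged NR2E3 final | Medium: Tris pH 7.5 | Also added: 7 nM biotin-RetCOR | Dosing: Compound at 4.8 µM, single dose | Timing: 5 h at 4 °C | Detection: Time-resolved FRET | Read-out basis: Percent inhibition | Benchmarks: Biotin wells as high control, 0.6% DMSO wells as low control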
NR2E3 ag-2 – activates human NR2E3 receptor; CHO-S Gal4-NCOR/VP16-NR2E3 two-hybrid, luciferase; inhibition of corepressor binding, % at 3.98 µM; 0.35% of 360,000 active; AID 602229; Q9Y5X4;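 active means inhibition above the mean of all tested compounds plus 3 SD, cut at about 70% in these data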;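 further: 0% = DMSO with NR2E3 transfected cells and 100% = cells lacking NR2E3 construct; higher means lower luciferase signal from less NR2E3 corepressor binding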
HIF activator – HIF pathway transcriptional activation | U2OS HRE-luciferase reporter, luminescence; normalized: DMSO 0%, desferrioxamine 100% | activation, % at 7.5 µM (by protocol) | 0.32% of 300,000 active | AID 1910;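 active means mean activation of at least 10% of the iron chelator positive control signal, with at least half of replicates also reaching 10%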
EBV LMP1 NFkB – reduces LMP1-driven NF-kappaB luciferase signal | LMP1-induced NF-kappaB luciferase reporter cells, luminescence | inhibition, % at 12.5 µM | 0.69% of 350,000 active; in the data active means inhibition above about 41%;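 further: 0% = neutral control wells and 100% = reference inhibitor control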
* hit, by the source's call; nt = no result given; ! = not active in a repeat.

SMILES	TROY NFkB inh	NR2E3 ag-1	NR2E3 ag-2	HIF activator	EBV LMP1 NFkB
CCc1ccc2[nH]c(=O)c(CN(CCCN3CCOCC3)C(=O)Nc3ccccc3)cc2c1	62*	-2	-28	0	9
CC[C@]12c3[nH]c4cc(-c5ccco5)ccc4c3CCN1C(=O)[C@@H](CC(=O)NC(C)(C)C)C[C@@H]2C(=O)N1CCN(C(=O)C2CC2)CC1	-13	nt	-56	nt	-3
Cc1cc(C(C)(C)C)cc(CN2CCN(S(=O)(=O)c3cccs3)CC2)c1O	-12	nt	0	nt	-25
N#CC1=C(c2ccccc2)/C(=C/c2ccccc2)OC1=O	-6	1	-21	4	13
Cn1cccc1C(=O)NC(=O)COC(=O)C12CC3CC(CC(O)(C3)C1)C2	79*	2	-28	1	-14
CCOC(=O)N(C)C[C@H]1OCc2cnnn2CCCC(=O)N([C@H](C)CO)C[C@H]1C	7	nt	-19	nt	2
Cc1cc(C)n(-c2ccc3cccc(NS(C)(=O)=O)c3n2)n1	2	7	13	52*	-6
CC1(C2CC2)NC(=O)N(CC(=O)NCC(=O)Nc2ccc(F)c(F)c2F)C1=O (configuration not stated)	-12	nt	8	nt	-2
O=C(C1=C(O)C(=O)N(CCN2CCOCC2)C1c1cccc(O)c1)c1cc2ccccc2o1 (configuration not stated)	0	nt	-30	0	2
CC(=O)Nc1ccc(S(=O)(=O)Nc2nc3cc4c(cc3nc2Cl)OCCO4)cc1	-20	19	-23	-3	-5
COc1ccccc1NS(=O)(=O)c1c(C)[nH]c(C)c1C(=O)N1CCCC1	6	2	25	-1	-3
N#CC(C#N)=NNc1ccc(S(=O)(=O)N2CCCCC2)cc1	59*	2	12	-1	19
CN1CCN(c2ccc(-c3cc(NC=O)c4ncc(-c5ccc(F)c(Cl)c5)n4c3)cc2)CC1	51*	nt	-97	nt	nt
CCN1C/C(=C/c2ccc(OC)c(O)c2)C(=O)/C(=C/c2ccc(OC)c(O)c2)C1	3	2	23	-7	0
COCC(=O)OC1CCn2c1nc1c2C(=O)C(C)=C(NC(C)=O)C1=O (configuration not stated)	54*	nt	6	nt	87*
CCN(CC)CCc1nc(-c2ccccc2)no1	11	3	7	nt	4
CCC(C(=O)NCC1CCCO1)n1nc(C)c2sc3ccccc3c2c1=O (configuration not stated)	17	1	0	-1	-1
Cc1ccc(S(=O)(=O)Nc2ccc3c(c2)C(=O)c2ccccc2-3)cc1	53*	nt	-23	nt	nt
CN1CCN(c2ccc(NC(=O)c3ccco3)cc2Cl)CC1	50*	0	-104	0	60*
Cc1ccc(-c2ccc(C(=O)O)c(C)n2)cc1	8	1	1	-1	-2
O=C1C(Sc2ccccc2)=C[C@@]2(O)CC[C@@H](O)[C@]1(Sc1ccccc1)[C@H]2O	-12	nt	18	nt	nt
COc1ccc(-n2nnnc2S(=O)(=O)CC(=O)N2CCCCC2)cc1	57*	-1	-16	nt	61*
O=C1S/C(=C\c2ccc(O)c([N+](=O)[O-])c2)C(=O)N1Cc1cccc([N+](=O)[O-])c1	59*	4	20	-1	4
CCCCn1c(N)c(S(=O)(=O)c2ccc(C)cc2)c2nc3ccccc3nc21	65*	3	-26	0	-6
CN(C)c1ccc(CNC(=O)CCS(=O)(=O)c2ccc3c(c2)oc(=O)n3C)cc1	10	1	28	33*	-1
SMILES	TROY NFkB inh	NR2E3 ag-1	NR2E3 ag-2	HIF activator	EBV LMP1 NFkB
Clc1cccc(-c2ccc(C3Nc4cccc5cccc(c45)N3)o2)c1	-7	nt	-10	nt	2
COc1ccc(-n2c(C)cc(C(=O)CSc3ccc(NC(C)=O)cc3)c2C)cc1	-4	-1	-78	1	-2
CCc1ccc(/C=C2\SC(=S)N(CCCC(=O)Nc3cc(C)on3)C2=O)cc1	81*	nt	11	nt	37
COc1ccccc1C(=O)NC1CCSc2ccccc21 (configuration not stated)	7	5	-24	0	-2
Cc1cc([N+](=O)[O-])nn1Cc1ccc(C(=O)N/N=C/c2ccc(F)cc2)cc1	10	0	-12	0	-7
O=C1c2ccccc2NC(c2cccc(O)c2)N1c1ccccc1 (configuration not stated)	-6	-2	-25	-2	-7
COCCn1c(C)nnc1SCC(=O)NNC(=O)c1ccc(Cl)cc1	-1	1	-13	0	-5
CCCNC(=O)C1(C)CCN(CCOc2ccc(Cl)cc2)C1 (configuration not stated)	-1	nt	-36	nt	nt
